# Screens from PubChem BioAssay.
# Xi reactivation = reactivates the inactive X chromosome in mouse fibroblasts. activation, % at 7.58 µM. AID 743238. actives 0.055% (n = 360,000). XiGFP mouse fibroblasts, % GFP-positive cells imaging, 3 d; cells co-treated with 5-aza-dC sensitizer; scaled so ellipticine positive control = 100%;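 active = mean normalized replicate activation at least 10% and every replicate at or above 10%; inconclusive = only one of the two criteria met; inactive = mean below 10% and not all replicates reach 10%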;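 note: 0% = median of on-plate neutral control wells and 100% = ellipticine 6 µM median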
#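 Schedule: 3 d treatment, 15 min room-temperature fixation; system: 68-5-11 XiGFP fibroblast line; buffer or medium: DMEM plus 5-aza-dC sensitizer; control set: ellipticine 6 µM positive control; compound: one concentration, pinned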
# Ecoli rRNA inh = inhibitors of bacterial rRNA selective over humanized ribosomes. E. coli WT GFP vs humanized-ribosome RFP mutants, fluorescence, 24 h; active compounds read low; DMSO median 0, no signal -100. GFP signal change (wild-type ribosome), % (concentration not given with the values). actives 1.6% (n = 350,000). AID 720706;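 active = significant combined selectivity score with lowered wild-type GFP, culture density cut under 30%, mutant RFP and density less affected; inactive = any of these conditions unmet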
# PvdQ inh = P. aeruginosa PvdQ acylase inhibition. actives 0.063% (n = 340,000). purified PvdQ acylase, fluorescence plate reader. inhibition, % at 10 µM; in the data active = inhibition above about 30%, passing the limit was not always enough; inconclusive = no clear call, values can overlap the other calls;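 note: 0% = vehicle neutral wells and 100% = reference inhibitor wells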
# SR-BI DiI-HDL act = enhances SR-BI lipid uptake from DiI-HDL | CHO ldlA[mSR-BI] cells, DiI-HDL uptake fluorescence, 3 h; 100 = double the neutral-control signal | activation, % at 12.5 µM | actives 0.096% (n = 320,000) | AID 504775;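 active = mean replicate activation of at least 60% and every replicate at or above 60%; inconclusive = mean or all-replicate condition met, but not both; inactive = mean below 60% and not all replicates reaching 60%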;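 note: 0% = median plate neutral-control signal and 100% = twice that signal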
#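 Test system: SR-BI-overexpressing, LDLR-lacking CHO cells; Medium: Ham's F12 with 0.5% BSA, HEPES 25 mM, pH 7.4; Schedule: 3 h, 37 °C; Technique: bottom-read fluorescence, 550/595 nm.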
# SR-BI HDL uptake = inhibitors of mouse SR-BI mediated HDL lipid uptake. Q61009. ldlA[mSR-BI] CHO cells, DiI-HDL uptake fluorescence, 3 h. inhibition, % at 12.5 µM. actives 0.96% (n = 320,000). AID 488896;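 active = mean replicate inhibition of at least 70% and a set share of replicates each scoring 70 or more; inconclusive = meets just one of the two criteria; inactive = fails both criteria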;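 note: 0% = median of neutral control wells and 100% = median of positive control wells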
# Target sequence (Q61009 whole entry, looked up): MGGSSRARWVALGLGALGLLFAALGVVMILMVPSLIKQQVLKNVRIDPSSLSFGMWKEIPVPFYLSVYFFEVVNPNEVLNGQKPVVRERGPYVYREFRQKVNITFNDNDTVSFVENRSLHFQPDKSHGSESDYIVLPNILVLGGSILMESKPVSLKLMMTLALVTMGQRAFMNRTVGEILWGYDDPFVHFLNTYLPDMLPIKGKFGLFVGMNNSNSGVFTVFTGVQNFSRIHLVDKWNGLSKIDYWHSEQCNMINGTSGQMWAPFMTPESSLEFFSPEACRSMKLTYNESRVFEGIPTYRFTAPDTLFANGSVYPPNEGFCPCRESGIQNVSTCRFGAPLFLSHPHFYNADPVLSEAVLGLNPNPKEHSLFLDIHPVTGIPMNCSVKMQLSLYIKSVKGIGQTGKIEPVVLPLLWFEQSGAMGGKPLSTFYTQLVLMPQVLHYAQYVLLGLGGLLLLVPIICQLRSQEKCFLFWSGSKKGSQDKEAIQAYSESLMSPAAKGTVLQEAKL
# dFosB act-1 = enhances mouse delta FosB homodimer DNA binding. P13346. purified delta FosB, TAMRA-CDK5 oligo fluorescence polarization; percent of positive-control signal above neutral wells. activation, % at 25 µM. actives 0.99% (n = 340,000). AID 493131;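 active = mean activation above about 17%, with every replicate also reaching it, limit read from the data, passing the limit was not always enough; inconclusive = only one of the two conditions met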
# dFosB act-2 = delta FosB (mouse) homodimer activation. shares compounds with dFosB act-1. purified delta FosB, TAMRA-CDK5 oligo fluorescence polarization; normalised: neutral wells 0, positive control 100. activation, % at 24.9 µM. 2,400 tested, under 10 active;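 active = highest replicate activation at or above 34% and every replicate reaching that threshold; inconclusive = meets only one of the two criteria; inactive = meets neither criterion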;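 note: higher polarization means more probe DNA bound by delta FosB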
# Active calls of the source: *; ? = inconclusive; . = no result shown. Hits are enriched below; roughly 2.6% of the tested compounds scored in any of these assays.
SMILES,Xi reactivation,Ecoli rRNA inh,PvdQ inh,SR-BI DiI-HDL act,SR-BI HDL uptake,dFosB act-1,dFosB act-2
O=c1cc(CSc2nnnn2-c2ccccc2)nc(Nc2ccc(F)cc2)[nH]1,.,.,-4.1,-14.7,14.7,25.7*,-7.4
NC(=O)C1CCN(c2nc(-c3ccc4c(c3)OCCO4)cs2)CC1,0.1,7.7,.,.,.,.,.
N=c1oc2cc(O)ccc2cc1C(=O)Nc1ccc(Cl)cc1,-0.1,-35.1,-11.2,-2.3,2.3,27.2*,0.5
COc1ccc(-c2[nH]c(-c3ccccc3)nc2SCC(=O)NC2CCCC2)cc1,-0.1,-1.3,5.1,-42.7,42.6,-4.4,.
Cc1ccc(CNC(=O)c2ccc(NC(=O)C3=CSCCO3)cc2)cc1,0.0,4.5,-3.9,4.3,-4.3,27.6*,-8.1
CN(C)CCNC(=O)c1cccc2ccc(-c3ccc(-c4ccccc4)cc3)nc12,-0.1,-56.6,-10.4,11.3,-11.3,-60.4,.
Cc1c(Cl)cccc1NC(=O)CNC(=O)C1CCN(C(=O)Nc2ccccc2)CC1,0.3,.,-9.0,-29.3,29.3,24.4*,2.0
O=C(O)c1ccccc1C(=O)Nc1cccc([N+](=O)[O-])c1,0.3,15.4,-0.7,34.1,-34.1,-3.0,.
Cc1ccc2nc(-c3ccc(SCC(=O)Nc4nnc(C)s4)nc3)[nH]c2c1,.,.,-2.8,-1.7,1.7,71.6*,2.4
C(#CCN1CCC(Cc2ccccc2)CC1)COCCOCc1ccccc1,0.1,.,-0.2,-6.6,6.6,-0.3,.
COc1ccc(S(=O)(=O)N(CCc2ccccc2)CC(=O)NCCCO)cc1,.,.,2.3,0.5,-0.5,-4.0,.
COc1cc(C(=O)NC(C)CCc2ccccc2)cc(OC)c1OC (stereo not given),0.3,16.3,-2.5,-0.1,0.1,-4.1,.
Cc1ccc(-c2nc(NC(=O)CSc3nnc(C)s3)ns2)cc1,0.3,-4.4,-0.5,5.1,-5.1,26.5*,-9.5
O=C(Nc1ccc(Oc2ccccc2)cc1)c1ccc(Cn2c(=O)[nH]c3ccsc3c2=O)cc1,0.0,-1.1,8.3,-39.1,39.1,62.3*,7.1
COc1ccc(/C=C2\SC(=O)N(CC(=O)Nc3ccc(F)cc3)C2=O)cc1O,0.1,8.0,-5.6,-3.6,3.6,18.9*,7.6
COc1ccc(NC(=O)Cn2nc(C(=O)O)c3ccccc3c2=O)cc1Cl,-0.1,-1.1,-8.9,.,.,92.7*,4.2
COc1ccc(-c2cc(C(=O)Nc3ccccc3)on2)cc1,-0.5,4.6,-10.7,-9.1,9.1,11.3,.
O=C(CSc1nnc(SCc2ccc(Cl)cc2)s1)N/N=C/c1c[nH]c2ccccc12,.,.,-2.4,.,.,37.8*,4.6
C=CCOc1c(Br)cc(/C=N/NC(=O)Cc2ccc(C(F)(F)F)cc2[N+](=O)[O-])cc1OC,-0.1,.,-3.7,-75.1,75.1*,36.7*,-1.3
N#CC(C#N)=C1C=CC=CN1/C(=C\c1ccco1)C(=O)c1ccc(Cl)cc1,7.6,-10.7,6.7,-63.0,63.0,-5.7,.
NC(=O)CC(NC(=O)c1ccccc1)c1ccc(NCCOc2ccccc2)c([N+](=O)[O-])c1 (stereo not given),0.4,.,-1.8,2.1,-2.1,26.3*,1.7
CC(C)(C)n1nnnc1C(c1ccccc1)N1CCN(CCN2CCOCC2)CC1 (stereo not given),-0.1,20.9,.,.,.,.,.
COc1ccc(F)cc1-c1cc(C(=O)NCc2cccc(Cl)c2)[nH]n1,0.1,-17.9,.,.,.,.,.
COc1ccccc1C(=O)NC(=S)Nc1ccc(N2CCOCC2)c(Cl)c1,0.3,6.6,3.9,-47.5,47.5,-3.0,.
Cc1ccc2nc(-c3ccc(SCC(=O)Nc4nc(C)cs4)nc3)[nH]c2c1,0.1,.,-7.5,-15.1,15.1,33.0*,4.7
SMILES,Xi reactivation,Ecoli rRNA inh,PvdQ inh,SR-BI DiI-HDL act,SR-BI HDL uptake,dFosB act-1,dFosB act-2
Cc1cc(-c2ccccc2)n2ncc(-c3ccccc3)c2n1,0.2,26.4,-11.5,-19.3,19.3,-2.1,.
CCC1CN(C(=O)NCc2ccccc2)c2cc(Cl)ccc2O1 (stereo not given),0.1,-9.3,-12.1,-30.6,30.6,-3.3,.
O=C(Nc1nc(-c2ccccc2Cl)cs1)c1cccnc1,.,.,-12.2,-25.7,25.7,29.4*,4.6
C[C@@]12C(=O)N(c3ccc(C(F)(F)F)cc3)C(=O)N1[C@@H]1c3ccccc3OC[C@@H]1[C@H]2c1ccccc1,.,.,-2.4,6.9,-6.9,-6.4,.
Cc1csc2ncnc(NNC(=O)c3ccc(Cl)cc3)c12,0.0,.,-13.5,0.6,-0.6,28.1*,1.6
COc1ccc(CNS(=O)(=O)c2ccc(S(=O)(=O)N3CCCCC3)cc2)cc1,.,.,-4.8,-6.0,6.0,41.1*,0.7
O=C(NC1CCCCC1)c1ccc(CNc2nc(=S)[nH]c3ccccc23)cc1,0.1,5.2,2.4,-6.7,6.7,19.3*,1.7
CCCCc1nnc(NC(=O)CCS(=O)(=O)c2ccc(Cl)cc2)s1,0.4,5.0,13.0,6.5,-6.5,24.3*,2.2
O=C(Nc1cccc(-n2cnnn2)c1)c1cc2ccccc2o1,-0.1,2.9,-13.2,-10.9,10.9,36.9*,6.4
CO[C@@H](CN(C)S(=O)(=O)c1ccc(F)cc1)[C@@H](C)CN(Cc1ccccc1Cl)[C@@H](C)CO,0.1,-4.8,.,.,.,.,.
COc1ccc(NC(=O)c2cc(CN3C(=O)c4ccccc4C3=O)ccc2OC)cn1,.,.,2.0,-53.7,53.7,18.0*,8.5
CC(C)C(OC(=O)c1cc2c(s1)CCCCC2)C(=O)NC(N)=O (stereo not given),0.1,.,12.5,-25.0,25.0,26.2*,4.9
Cc1cccc(NC(=O)NNC(=O)c2ccc3ccccc3c2O)c1,0.8,-11.5,-8.6,-23.6,23.6,-2.2,.
O=C(Cc1ccccc1F)Nc1nc(-c2cccnc2)cs1,0.0,6.5,-13.4,-7.4,7.4,38.8*,5.6
Cc1cccc(NC(=S)N2CCN(c3ccccn3)CC2)c1,0.1,10.6,-2.2,-1.0,1.0,2.7,.
